In series [1] the target is Procathepsin L (Homo sapiens) (UniProt P07711). Description: Inhibition of human cathepsin L assessed as Kinact /Ki ratio using fluorogenic substrate cbz-FR-AMC monitored for 90 to 120 mins by spectrophotometry. A digest of the protocol:
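Continuous kinetic assay with 0.5 ng/mL final cathepsin L and 10 μM Z-FR-AMC, with DMSO below 6%. Inhibitors were a 3-fold, 11-point series from […] to 1.0 μM. Substrate and inhibitor were combined and enzyme was added to start the reaction. AMC release was read for 2 h and converted via an AMC standard curve. Progress curves were fitted to a six-parameter covalent inhibition model (k_inact, association/dissociation constants).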

Series [2] is described as follows: Cytotoxicity in mouse C2C12 cells assessed as reduction in cell viability incubated for 3 days. The format is cell-based. As to conditions: read-out: LD50.
Another series concerns the target Cruzipain (Trypanosoma cruzi, UniProt P25779). Description: Inhibition of recombinant Trypanosoma cruzi Cruzain expressed in Pichia pastoris using Z-Phe-Arg-AMC substrate incubated for 30 mins by fluorescence based assay.
The subject of the next series is Trypanosoma cruzi. The class given is functional. To be noted: C2C12, 72 h, read-out: LD50 (the source's name).
In series [3] the target is Procathepsin L (Homo sapiens) (UniProt P07711). The experiment in a line: Irreversible inhibition of human cathepsin L assessed as reduction in enzyme activity using fluorogenic substrate cbz-FR-AMC incubated for 30 mins followed by 100 fold dilution and measured after 2 hrs by spectrophotometry. A digest of the protocol: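 Preincubation-dilution: cathepsin L at 100-fold final assay concentration incubated 30 min with inhibitor at 10-fold its IC₅₀. Then diluted 100-fold into assay buffer with 10 μM Z-FR-AMC, giving standard enzyme level and 0.1× IC₅₀ inhibitor. AMC fluorescence read continuously in kinetic mode for 2 h and activity compared with vehicle control.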

Series [4] has the same target. The experiment in a line: Reversible inhibition of human cathepsin L assessed as residual enzyme activity using fluorogenic substrate cbz-FR-AMC incubated for 30 mins followed by 100 fold dilution and measured after 1 hrs by spectrophotometry.
For series [5] the target is unchanged. Description: Irreversible inhibition of human cathepsin L assessed as residual enzyme activity using fluorogenic substrate cbz-FR-AMC incubated for 30 mins followed by 100 fold dilution and measured after 2 hrs by spectrophotometry.
The target is the same in series [6]. Description: Irreversible inhibition of human cathepsin L assessed as residual enzyme activity using fluorogenic substrate cbz-FR-AMC incubated for 30 mins followed by 100 fold dilution and measured after 1 hrs by spectrophotometry.

Molecules are shown by their SMILES. pIC50: −log10 of the molar value. The source made the active and inactive calls. No cut-off for these calls is given here.

Chain of Cruzipain (P25779 whole entry): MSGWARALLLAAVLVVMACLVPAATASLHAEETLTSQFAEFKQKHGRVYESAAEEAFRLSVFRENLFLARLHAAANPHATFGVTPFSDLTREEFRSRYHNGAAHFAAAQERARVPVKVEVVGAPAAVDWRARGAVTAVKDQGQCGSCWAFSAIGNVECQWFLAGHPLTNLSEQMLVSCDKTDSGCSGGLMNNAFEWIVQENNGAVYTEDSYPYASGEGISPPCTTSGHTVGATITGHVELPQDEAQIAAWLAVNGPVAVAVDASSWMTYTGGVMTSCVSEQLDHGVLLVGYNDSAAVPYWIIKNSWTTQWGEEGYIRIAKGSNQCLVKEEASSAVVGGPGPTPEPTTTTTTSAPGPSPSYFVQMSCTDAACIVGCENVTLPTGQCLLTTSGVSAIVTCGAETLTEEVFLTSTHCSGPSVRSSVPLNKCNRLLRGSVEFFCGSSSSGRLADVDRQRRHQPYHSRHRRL
Chain of Procathepsin L (Homo sapiens) (P07711 114-333 limits assumed): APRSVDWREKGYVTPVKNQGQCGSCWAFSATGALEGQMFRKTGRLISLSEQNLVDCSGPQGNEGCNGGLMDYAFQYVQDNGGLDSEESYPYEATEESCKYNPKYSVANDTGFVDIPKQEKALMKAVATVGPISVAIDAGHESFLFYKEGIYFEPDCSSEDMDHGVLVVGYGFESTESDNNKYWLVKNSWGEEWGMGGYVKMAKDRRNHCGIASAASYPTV

Turning to `CC[C@H](C)[C@@H](C(=O)O[C@@H](CC(C)C)C(=O)N[C@@H](CC(C)C)C(=O)N[C@@H](/C=C/C(=O)N1C(=O)C=C(OC)[C@H]1Cc1ccccc1)Cc1ccccc1)N(C)C`, the Ratio in series [1] came to 23.9 ×10³ /M/s. Moreover, in series [2], the CC50 at 72 h is greater than 10000 nM. Besides, at Cruzipain, the pIC50 – broadly, the negative decadic logarithm of the IC50, by convention in mol/L – was 7.43. Further, the LC50 in the series on Trypanosoma cruzi turned out to be 537 nM.

For `CC[C@H](C)[C@@H](C(=O)O[C@@H](CC(C)C)C(=O)N[C@@H](CC(C)C)C(=O)N[C@@H](C)/C=C/C(=O)N1C(=O)C=C(OC)[C@@H]1CC(C)C)N(C)C`, in series [1], the Ratio stood at 2510 ×10³ /M/s. In series [2], the CC50 at 72 h was greater than 10000 nM. For the same compound, the pIC50 on Cruzipain is 9.31. In addition, the LC50 in the series with Trypanosoma cruzi was 5.1 nM.

With `COC1=CC(=O)N(C(=O)/C=C/[C@H](Cc2ccccc2)NC(=O)[C@H](CC(C)C)NC(=O)[C@H](CC(C)C)OC(=O)[C@H](C(C)C)N(C)C)[C@H]1CC(C)C`, the Ratio in series [1] was 1780 ×10³ /M/s. Moreover, the CC50 at 72 h in series [2] was greater than 10000 nM. Besides, on Cruzipain, the pIC50 was 9.60. Besides, in the series with Trypanosoma cruzi, the LC50 is 16.4 nM.

With `C#CCCCCOC1=CC(=O)N(C(=O)/C=C/[C@H](C)NC(=O)[C@H](CC(C)C)NC(=O)[C@H](CC(C)C)OC(=O)[C@H]([C@@H](C)CC)N(C)C)[C@@H]1C`, in series [2], the CC50 at 72 h was greater than 10000 nM. Also, the pIC50 on Cruzipain was 9.33. In the series on Trypanosoma cruzi, the LC50 was 17 nM.

As for `CC[C@H](C)[C@@H](C(=O)O[C@@H](CC(C)C)C(=O)N[C@@H](CC(C)C)C(=O)N[C@H](/C=C/C(=O)N1C(=O)C=C(OC)[C@H]1Cc1ccccc1)Cc1ccccc1)N(C)C`, the Ratio in series [1] was determined as 1030 ×10³ /M/s. The CC50 at 72 h in series [2] was greater than 10000 nM. Moreover, the pIC50 on Cruzipain is 8.97. Also, in the series with Trypanosoma cruzi, the LC50 worked out at 33.3 nM.

Turning to `CC[C@H](C)[C@@H](C(=O)O[C@@H](CC(C)C)C(=O)N[C@@H](CC(C)C)C(=O)N[C@@H](/C=C/C(=O)N1C(=O)C=C(OC)[C@@H]1Cc1ccccc1)Cc1ccccc1)N(C)C`, in series [1], the Ratio is 6.9 ×10³ /M/s. Also, the CC50 at 72 h in series [2] was greater than 10000 nM. In addition, on Cruzipain, the pIC50 is 7.09. Besides, the LC50 in the series with Trypanosoma cruzi was 1080 nM.

With `CC[C@H](C)[C@@H](C(=O)O[C@@H](CC(C)C)C(=O)N[C@@H](CC(C)C)C(=O)N[C@H](/C=C/C(=O)N1C(=O)C=C(OC)[C@@H]1CC(C)C)Cc1ccccc1)N(C)C`, the CC50 at 72 h in series [2] was greater than 10000 nM. In addition, the pIC50 on Cruzipain was 8.97. Besides, the LC50 with Trypanosoma cruzi was 61.8 nM.

As for `CC[C@H](C)[C@@H](C(=O)O[C@@H](CC(C)C)C(=O)N[C@@H](CC(C)C)C(=O)N[C@H](/C=C/C(=O)N1C(=O)C=C(OC)[C@@H]1C)Cc1ccccc1)N(C)C`, the CC50 at 72 h in series [2] was greater than 10000 nM. In addition, the pIC50 at Cruzipain is 9.08. For the same compound, the LC50 in the series with Trypanosoma cruzi is 35.8 nM.

Take `CC[C@H](C)[C@@H](C(=O)O[C@@H](CC(C)C)C(=O)N[C@@H](CC(C)C)C(=O)N[C@@H](C)/C=C/C(=O)N1C(=O)C=C(OC)[C@@H]1Cc1ccccc1)N(C)C`: the CC50 at 72 h in series [2] was greater than 10000 nM. Further, the pIC50 at Cruzipain is 9.12. Moreover, the LC50 in the series with Trypanosoma cruzi is 19.1 nM.

As to `CC(C)CCNC(=O)[C@H](CC(C)C)NC(=O)[C@H]1O[C@@H]1C(=O)O`, the inhibition result in series [3] was “Active”.

Turning to `COC1=CC(=O)N(C(=O)/C=C/[C@H](Cc2ccccc2)NC(=O)[C@H](CC(C)C)NC(=O)[C@H](CC(C)C)OC(=O)[C@H](Cc2ccccc2)N(C)C)[C@H]1C`, the Ratio in series [1] came to 819 ×10³ /M/s. Also, the CC50 at 72 h in series [2] was greater than 10000 nM. For the same compound, at Cruzipain, the pIC50 was 8.92. Moreover, the LC50 in the series on Trypanosoma cruzi was determined as 60.3 nM.

Take `COC1=CC(=O)N(C(=O)/C=C/[C@H](C)NC(=O)[C@H](CC(C)C)NC(=O)[C@H](CC(C)C)OC(=O)[C@H](C(C)C)N(C)C)[C@H]1C`: the Ratio in series [1] is 487 ×10³ /M/s. In addition, the CC50 at 72 h in series [2] was greater than 10000 nM. Also, the pIC50 on Cruzipain was 8.54. In the series with Trypanosoma cruzi, the LC50 was 12.9 nM.

`CC[C@H](C)[C@@H](C(=O)O[C@@H](CC(C)C)C(=O)N[C@@H](CC(C)C)C(=O)N[C@@H](C)CCC(=O)N1C(=O)C=C(OC)[C@@H]1C)N(C)C`: the Activity in series [4] came to 75%.

Take `CC[C@H](C)[C@@H](C(=O)O[C@@H](CC(C)C)C(=O)N[C@@H](CC(C)C)C(=O)N[C@H](/C=C/C(=O)N1C(=O)C=C(OC)[C@@H]1Cc1ccccc1)Cc1ccccc1)N(C)C`: the Ratio in series [1] worked out at 719 ×10³ /M/s. Moreover, in series [2], the CC50 at 72 h is greater than 10000 nM. Besides, the pIC50 at Cruzipain is 8.94. Also, in the series on Trypanosoma cruzi, the LC50 is 33.8 nM.

Take `O=C(Cn1ccnc1[N+](=O)[O-])NCc1ccccc1` [BENZNIDAZOLE]: in the series with Trypanosoma cruzi, the LC50 worked out at 1500 nM.

`COC1=CC(=O)N(C(=O)/C=C/[C@H](C)NC(=O)[C@H](CC(C)C)NC(=O)[C@H](CC(C)C)OC(=O)[C@H](Cc2ccccc2)N(C)C)[C@H]1Cc1ccccc1`: the Ratio in series [1] worked out at 3480 ×10³ /M/s. For the same compound, in series [2], the CC50 at 72 h was greater than 10000 nM. For the same compound, the pIC50 on Cruzipain was 9.14. Also, in the series on Trypanosoma cruzi, the LC50 amounted to 18.6 nM.

For the compound `COC1=CC(=O)N(C(=O)/C=C/[C@H](Cc2ccccc2)NC(=O)[C@H](CC(C)C)NC(=O)[C@H](CC(C)C)OC(=O)[C@H](Cc2ccccc2)N(C)C)[C@@H]1Cc1ccccc1`, in series [1], the Ratio turned out to be 1390 ×10³ /M/s. Moreover, the CC50 at 72 h in series [2] is greater than 10000 nM. The pIC50 at Cruzipain is 8.43. Also, the LC50 in the series on Trypanosoma cruzi was greater than 10000 nM.

In the case of `CC[C@H](C)[C@@H](C(=O)O[C@@H](CC(C)C)C(=O)N[C@@H](CC(C)C)C(=O)N[C@@H](C)/C=C/C(=O)N1C(=O)C=C(OC)[C@@H]1C)N(C)C` [GALLINAMIDE A], in series [1], the Ratio was 901 ×10³ /M/s. In addition, the Activity in series [5] was 5%. Further, the CC50 at 72 h in series [2] is greater than 10000 nM. The pIC50 at Cruzipain is 9.59. The LC50 with Trypanosoma cruzi came out at 14.7 nM. The inhibition result in series [6] was “Active”.

Consider `COC1=CC(=O)N(C(=O)/C=C/[C@H](Cc2ccccc2)NC(=O)[C@H](CC(C)C)NC(=O)[C@H](CC(C)C)OC(=O)[C@H](Cc2ccccc2)N(C)C)[C@H]1Cc1ccccc1`, for which the Ratio in series [1] was 1060 ×10³ /M/s. Further, the CC50 at 72 h in series [2] was greater than 10000 nM. The pIC50 at Cruzipain was 8.87. Besides, the LC50 with Trypanosoma cruzi is greater than 10000 nM.

Values taken from ChEMBL document CHEMBL4321814, “Design of Gallinamide A Analogs as Potent Inhibitors of the Cysteine Proteases Human Cathepsin L and Trypanosoma cruzi Cruzain” (J Med Chem, 2019).
